Test results: ChEMBL document CHEMBL5036356, “Spatial Distribution and Stability of Cholinesterase Inhibitory Protoberberine Alkaloids from Papaver setiferum” (J Nat Prod, 2022)

Key:
Acetylcholinesterase [1] = molecular target: Acetylcholinesterase (Electrophorus electricus, UniProt O42275); experiment: Inhibition of electrical eel AChE using acetylthiocholine chloride as substrate incubated for 5 mins by DTNB reagent based Ellman's method
Method in brief: (§1)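 Enzyme stocks (commercial eel AChE, human recombinant AChE or horse serum BChE) at 0.0075 U/mL in 100 mM potassium phosphate, pH 7.4, added to start the reaction. Acetylthiocholine chloride 1 mM and DTNB 0.5 mM final. Compounds were taken from 5 mg/mL methanol stocks and serially diluted in buffer, with methanol blanks. Rate read at 405 nm, 25 °C, for 5 min. IC50 reported as mean ± SEM of at least three repeats.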

Acetylcholinesterase [2] = molecular target: Acetylcholinesterase (Homo sapiens, UniProt P22303); experiment: Inhibition of human recombinant AChE using acetylthiocholine chloride as substrate incubated for 5 mins by DTNB reagent based Ellman's method; method in brief: as §1
Cholinesterase = Cholinesterase (Equus caballus, UniProt P81908); experiment: Inhibition of horse serum BChE incubated for 5 mins by DTNB reagent based Ellman's method
Method in brief: as §1, with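 “blanks.” for “blanks. Rate read at 405 nm, 25 °C, for 5 min.”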

Chain of Cholinesterase (P81908 whole entry): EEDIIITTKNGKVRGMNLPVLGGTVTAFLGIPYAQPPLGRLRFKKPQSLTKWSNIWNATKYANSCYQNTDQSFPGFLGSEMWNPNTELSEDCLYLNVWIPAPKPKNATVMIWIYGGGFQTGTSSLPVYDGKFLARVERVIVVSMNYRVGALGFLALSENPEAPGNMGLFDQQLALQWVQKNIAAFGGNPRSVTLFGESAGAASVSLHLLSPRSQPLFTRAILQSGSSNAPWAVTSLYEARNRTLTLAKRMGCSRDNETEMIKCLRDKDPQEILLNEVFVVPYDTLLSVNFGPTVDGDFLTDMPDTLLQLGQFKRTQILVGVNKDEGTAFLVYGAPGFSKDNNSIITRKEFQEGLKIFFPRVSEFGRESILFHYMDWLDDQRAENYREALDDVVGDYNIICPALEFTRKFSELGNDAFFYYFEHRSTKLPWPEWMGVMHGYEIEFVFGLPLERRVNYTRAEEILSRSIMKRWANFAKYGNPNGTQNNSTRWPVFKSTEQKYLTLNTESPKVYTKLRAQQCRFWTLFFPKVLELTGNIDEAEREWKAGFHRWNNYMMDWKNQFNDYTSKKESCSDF
Chain of Acetylcholinesterase (Electrophorus electricus, UniProt O42275) (O42275 whole entry): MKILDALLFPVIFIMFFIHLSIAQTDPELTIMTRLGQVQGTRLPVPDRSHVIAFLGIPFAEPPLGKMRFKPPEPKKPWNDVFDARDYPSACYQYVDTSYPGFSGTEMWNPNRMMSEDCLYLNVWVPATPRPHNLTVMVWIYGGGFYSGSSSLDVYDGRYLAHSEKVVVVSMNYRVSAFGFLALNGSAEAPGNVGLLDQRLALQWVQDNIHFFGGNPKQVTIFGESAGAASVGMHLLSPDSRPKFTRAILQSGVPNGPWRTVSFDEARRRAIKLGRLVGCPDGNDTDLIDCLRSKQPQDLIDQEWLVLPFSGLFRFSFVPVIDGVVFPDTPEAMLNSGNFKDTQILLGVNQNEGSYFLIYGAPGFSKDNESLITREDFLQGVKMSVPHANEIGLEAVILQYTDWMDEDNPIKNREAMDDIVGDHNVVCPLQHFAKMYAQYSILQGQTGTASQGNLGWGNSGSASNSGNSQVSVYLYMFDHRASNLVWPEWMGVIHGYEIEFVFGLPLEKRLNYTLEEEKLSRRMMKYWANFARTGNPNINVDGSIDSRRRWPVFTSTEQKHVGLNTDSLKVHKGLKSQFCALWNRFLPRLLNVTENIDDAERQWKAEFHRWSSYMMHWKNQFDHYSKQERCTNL
Chain of Acetylcholinesterase (Homo sapiens, UniProt P22303) (P22303 whole entry): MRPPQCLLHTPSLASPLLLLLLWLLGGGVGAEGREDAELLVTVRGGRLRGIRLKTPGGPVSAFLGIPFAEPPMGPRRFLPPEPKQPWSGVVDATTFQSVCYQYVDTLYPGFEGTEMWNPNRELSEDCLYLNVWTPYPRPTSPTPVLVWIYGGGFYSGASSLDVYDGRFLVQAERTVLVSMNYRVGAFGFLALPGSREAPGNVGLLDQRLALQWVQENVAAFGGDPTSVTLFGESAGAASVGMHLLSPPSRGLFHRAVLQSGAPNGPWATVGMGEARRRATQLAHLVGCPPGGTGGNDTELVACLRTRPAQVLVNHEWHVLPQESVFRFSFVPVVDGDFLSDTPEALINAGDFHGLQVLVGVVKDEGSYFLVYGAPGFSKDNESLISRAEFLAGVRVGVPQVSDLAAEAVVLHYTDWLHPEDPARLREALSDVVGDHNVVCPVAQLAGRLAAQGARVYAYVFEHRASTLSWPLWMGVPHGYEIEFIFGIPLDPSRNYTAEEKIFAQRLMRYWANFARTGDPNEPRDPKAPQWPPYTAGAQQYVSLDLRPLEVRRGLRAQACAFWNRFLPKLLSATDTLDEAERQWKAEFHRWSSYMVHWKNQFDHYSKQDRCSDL

COc1cc2c3c(c1O)-c1c(cccc1OC)C[C@@H]3[N+](C)(C)CC2
Not Active: IC50 (Acetylcholinesterase [1]) | Ki (Acetylcholinesterase [1]) | IC50 (Acetylcholinesterase [2]) | Ki (Acetylcholinesterase [2])

COc1cc(C[C@H]2c3cc(O)c(OC)cc3CC[N+]2(C)C)ccc1O
Not Active: Ki (Cholinesterase) | IC50 (Acetylcholinesterase [1]) | Ki (Acetylcholinesterase [1]) | IC50 (Acetylcholinesterase [2]) | Ki (Acetylcholinesterase [2])

O=[N+]([O-])CCc1ccc(O[C@@H]2O[C@H](CO[C@@H]3OC[C@@H](O)[C@H](O)[C@H]3O)[C@@H](O)[C@H](O)[C@H]2O)cc1
Not Active: IC50 (Cholinesterase) | Ki (Cholinesterase) | IC50 (Acetylcholinesterase [1]) | Ki (Acetylcholinesterase [1]) | IC50 (Acetylcholinesterase [2]) | Ki (Acetylcholinesterase [2])

COc1cc2c(cc1O)[C@H](Cc1ccc(OC)c(OC)c1)[N+](C)(C)CC2
Not Active: Ki (Cholinesterase) | IC50 (Acetylcholinesterase [1]) | Ki (Acetylcholinesterase [1]) | IC50 (Acetylcholinesterase [2]) | Ki (Acetylcholinesterase [2])

COc1cc2c3c(c1O)-c1c(cccc1OC)C[C@@H]3N(C)CC2
Not Active: IC50 (Acetylcholinesterase [2]) | Ki (Acetylcholinesterase [2])

COC1=C[C@]23CCN(C)[C@H](Cc4ccc(OC)c(O)c42)C3=CC1=O [SALUTARIDINE]
Not Active: Ki (Cholinesterase) | IC50 (Acetylcholinesterase [1]) | Ki (Acetylcholinesterase [1]) | IC50 (Acetylcholinesterase [2]) | Ki (Acetylcholinesterase [2])
